Source: PubChem (Broad Institute)
Only some compounds are listed: those with a hit (about 1.9% of all), similar ones and a draw of the others.
RAD52 anneal inh – RAD52 (human) annealing inhibition. P43351. recombinant RAD52 DNA annealing, FRET fluorescence. inhibition, % at 18.7 µM. actives 0.46% (n = 360,000). AID 651710;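 active means every replicate showing at least 50% inhibition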
Target sequence (P43351 whole entry, looked up): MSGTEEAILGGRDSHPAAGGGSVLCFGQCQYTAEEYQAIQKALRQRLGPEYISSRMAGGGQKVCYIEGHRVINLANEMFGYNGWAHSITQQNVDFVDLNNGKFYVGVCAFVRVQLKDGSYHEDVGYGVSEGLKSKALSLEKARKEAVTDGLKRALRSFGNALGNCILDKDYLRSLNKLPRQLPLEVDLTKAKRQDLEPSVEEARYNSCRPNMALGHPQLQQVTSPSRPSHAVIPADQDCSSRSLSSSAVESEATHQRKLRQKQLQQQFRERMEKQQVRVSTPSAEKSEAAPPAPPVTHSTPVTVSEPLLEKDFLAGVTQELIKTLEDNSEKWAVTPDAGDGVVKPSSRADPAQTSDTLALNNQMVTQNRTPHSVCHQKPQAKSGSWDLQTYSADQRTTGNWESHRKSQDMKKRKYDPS
PglD DTNB – blocks C. jejuni PglD acetyltransferase activity | purified PglD enzyme, DTNB colorimetric CoA detection | inhibition, % at 12.5 µM | actives 0.098% (n = 360,000); in the data active means inhibition above about 16%, passing the limit was not always enough
Cneo AK release – causes C. neoformans cell lysis | adenylate kinase release luminescence, 4 h; normalised: neutral wells 0, clomiphene wells 100 | lysis activity, % at 15 µM | actives 0.2% (n = 360,000) | AID 651654;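 active means mean lysis activity across replicates of at least 80%, whatever share of replicates individually reach that level; inactive means mean lysis activity below 80%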
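Assay system: log-phase C. neoformans yeast / Quantity: yeast cell density of 5 × 10^6 cells/mL / Medium: fresh YPD growth medium / Compound: single dose / Timing: static 4 h at 37 °C with compound, 1 h detection / Measured by: adenylate kinase release luminescence / Read-out: lysis from increased AK signal / Benchmarks: Clomiphene as positive lysis control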
RAD54 branch – RAD54 (human) branch migration inhibition. RAD54 Holliday junction branch migration, FAM/BHQ fluorescence. actives 0.14% (n = 360,000). inhibition, % at 10.4 µM;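 active means mean normalized replicate activity at least 40 and at least half of replicates scoring 40 or more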;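 further: 0% = median of neutral control wells and 100% = median of positive control wells; inhibitors cause a drop in the FAM fluorescence signal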
rRNA inh HTS – inhibits bacterial ribosomal RNA function over humanized ribosomes; actives 1.6% (n = 350,000); GFP signal change (wild-type ribosome), % (concentration not given with the values); E. coli WT GFP vs humanized-ribosome RFP mutants, fluorescence, 24 h; active compounds read low; DMSO median 0, no signal -100;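 active means significant combined selectivity score with lowered wild-type GFP, culture density cut under 30%, mutant RFP and density less affected; inactive means any of these conditions unmet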
The depositor's hits bear a star; . = not tested or not shown.

SMILES	RAD52 anneal inh	PglD DTNB	Cneo AK release	RAD54 branch	rRNA inh HTS
COc1ccccc1N(C)S(=O)(=O)c1ccc(C(=O)Nc2cccc(Br)c2)cc1	-4.5	-6.8	0.2	5.7	-33.8*
N#C[C@H]1[C@@H](c2ccccc2C2=CCCC2)[C@H](CO)N1C(=O)C1CCCC1	-16.0	.	.	.	-4.0
COCCCNC(=O)CSc1c2c(nc3ccc(Cl)cc13)CCCC2	-6.7	.	.	.	-23.1*
CCOc1cc(NC(=O)Nc2ccc(F)cc2)c(OCC)cc1NC(=O)CC	2.9	-12.2	-0.3	-5.8	-38.4*
O=C(Nc1ccccc1)ON=C1c2ccccc2-c2ccccc21	-7.6	.	.	.	-35.0*
CCOC(=O)Cn1nnc(-c2ccc([N+](=O)[O-])cc2)n1	-4.2	.	.	.	7.5
CCn1c2ccccc2c2cc(/C=N/n3cn[nH]c3=S)ccc21	.	.	4.2	24.6	.
O=C(CCCN1C(=O)/C(=C/c2ccccc2Cl)SC1=S)N1CCCC1	-33.7	-5.3	-4.7	7.3	-39.8*
O=C(N/N=C/c1ccco1)c1cc(-c2ccc3ccccc3c2)n[nH]1	.	3.2	-1.8	6.2	.
CO[C@H]1CN(C)C(=O)c2cc(NC(=O)c3ccccc3F)ccc2OC[C@@H](C)N(C(=O)c2ccccc2F)C[C@@H]1C	-7.2	-0.4	-8.1	-3.0	-1.7
C[C@@H]1CN([C@@H](C)CO)C(=O)c2cc(C#CCC3CCCC3)cnc2O[C@@H]1CN(C)C(=O)CN(C)C	18.6	-4.8	4.5	15.1	7.3
Clc1ccc(-c2c[n+](Cc3ccc(Br)cc3)c3n2CCCCC3)cc1	6.5	.	.	.	-51.8*
O=C(C[C@@H]1CC[C@@H]2[C@H](COC[C@H](O)CN2Cc2ccc3c(c2)OCO3)O1)N1CCCCC1	.	-6.8	-2.2	-26.5	-0.4
CCN(CC(=O)Nc1ccc(OC)cc1)CC(=O)Nc1cccc(C#N)c1	-8.1	-0.4	10.2	2.7	-6.7
C(/C=C/c1ccccn1)=C\c1ccccc1	-14.1	.	.	.	-5.8
CCCNC(=O)[C@H]1[C@H](CO)[C@H]2Cn3c(ccc(-c4cccnc4)c3=O)[C@H]2N1C(=O)c1ccccc1F	-2.8	-0.5	-0.4	-8.2	2.6
Cc1ccccc1-c1ccc([C@H]2[C@@H](CO)N3C(=O)CN(C(=O)c4cccnc4)C[C@H]23)cc1	.	.	.	.	-1.8
CC1(C)Cc2ccccc2C(CSc2ccccc2C(=O)O)=N1	-16.1	3.7	-1.4	-4.7	-24.9*
COc1ccc(NC(=O)Nc2ccc3c(c2)CC(=O)N([C@H](C)CO)C[C@H](C)[C@@H](CN(C)Cc2ccccc2)O3)cc1	-9.0	4.5	51.1	7.8	-5.5
O=C(COc1ccccc1)NNc1nc2ccccc2s1	-16.4	-3.2	-1.7	-0.4	-27.5*
C[C@@H]1CN([C@@H](C)CO)S(=O)(=O)c2ccc(C#CC(C)(C)O)cc2O[C@@H]1CN(C)Cc1ccccc1	-0.5	-1.4	3.5	-4.0	-1.2
C#CCN1C(=O)C(O)(c2c(C)[nH]c3ccccc23)c2ccccc21 (configuration not stated)	-5.9	-0.6	-0.4	4.3	0.3
COc1ccc2c3c([nH]c2c1)[C@@H](CO)N(C(=O)CN(C)C)CC31CN(CC2CC2)C1	55.9*	.	.	.	2.9
O=C(O)c1cccc2cc(-c3ccccc3)oc(=O)c12	-11.2	0.6	-2.0	-4.2	7.2
Cc1ccc(-c2nnc(Nc3ccc(CC(N)=O)cc3)c3ccccc23)cc1S(=O)(=O)NCC1CCCO1 (configuration not stated)	-17.4	.	.	.	-30.7*
SMILES	RAD52 anneal inh	PglD DTNB	Cneo AK release	RAD54 branch	rRNA inh HTS
CCCCNC(=O)CN1C(=O)C(CC)Oc2ccc(Cl)cc21 (configuration not stated)	.	0.0	-0.6	1.3	.
C[C@@H]1CN([C@H](C)CO)C(=O)c2cc(NS(=O)(=O)c3ccc(F)cc3)ccc2O[C@H]1CN(C)Cc1ccc(-c2ccccc2)cc1	4.8	2.4	-1.8	2.8	-3.6
CN(C)C(=O)c1cccc(-c2ccc(C3[C@H]4CNC[C@@H]3N4C(=O)Nc3cccc(Cl)c3)cc2)c1 (some centres not stated)	-65.2	.	.	.	-3.2
COc1cccc(NC(=O)Nc2ccc3c(c2)OC[C@H](C)NC[C@@H](C)[C@@H](OC)CN(C)C3=O)c1	73.6*	-1.6	0.2	-6.1	-1.6
CCOc1ccccc1NC(=O)c1csc(C)c1C	-4.6	-5.2	-6.6	-2.6	-30.6*
c1ccc(COc2cccc(-c3cc4nc(NCc5cccs5)ccn4n3)c2)cc1	-51.9	5.8	11.5	-5.9	-28.1*
O=C(CCN1C(=O)/C(=C/c2ccccc2Cl)SC1=S)N1CCCC1	-3.8	-0.9	7.7	-10.4	1.2
CCN(CC)S(=O)(=O)c1cc(NC(=O)C(C)N2CCN(c3ccccn3)CC2)ccc1C (configuration not stated)	-20.0	4.4	-2.2	7.8	-19.8*
CC(C)[C@H](NC(=O)c1ccccc1Cl)C(=O)Nc1nc(-c2ccccn2)cs1	-110.5	15.5	13.1	2.3	-28.7*
Cc1cc(Cl)ccc1NC(=S)NCc1ccc(F)cc1	7.2	-4.6	92.8*	11.1	-3.0
Cc1cccc(OCC(=O)N2CCN(c3nnc(-c4ccccc4)c4ccccc34)CC2)c1	-15.1	.	.	.	-42.7*
C[C@H](CO)N1C[C@H](C)[C@H](CN(C)Cc2ccc(C(=O)O)cc2)OCCCC[C@H](C)Oc2ccc(NC(=O)c3ccncc3)cc2C1=O	100.7*	1.7	-1.0	-0.2	3.3
O=C(Oc1cccnc1)c1ccco1	.	-0.1	-0.4	-3.9	.
CCC(=O)N1CCc2cc(S(=O)(=O)N(C)c3ccc(OC)cc3OC)ccc21	-17.2	4.4	1.5	-10.9	1.5
O=C(O)CNC(=S)N(Cc1ccccc1)Cc1cccs1	-16.1	.	.	.	-10.6
CC(C)C[C@H](NC(=O)N1CCn2c1nc1ccccc12)C(=O)N1CCCCC1	4.1	1.2	0.4	5.2	-3.1
N#C/C(=N\Nc1cccc(F)c1)C(=O)C1CC1	-16.2	.	.	.	-24.8*
